Results as given in ChEMBL document CHEMBL1136933 (J Med Chem, 2009).
Calls of active or inactive are those of the source. The rule behind the calls is not given here.

Tests used:
[1] = target: Muscarinic acetylcholine receptor M3 (Homo sapiens, UniProt P20309); assay: Activation of human muscarinic M3 receptor expressed in CHO cells coexpressing Gq protein assessed as potentiation of acetylcholine-induced intracellular Ca2+ mobilization; assay type: functional, cell-based
Outline: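 Calcium flux assay. Stable CHO lines were seeded at 5 × 10^4 cells/well (M1, M3, M5) or 6 × 10^4 cells/well (Gqi5 M2, M4) and grown overnight at 37 °C, 5% CO2. Cells were loaded 1 h at 37 °C with 2 µM Fluo-4 AM. […] At least three independent determinations, each in duplicate or more.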

[2] = species on record: Homo sapiens; assay: Selectivity ratio of EC50 for human muscarinic M3 receptor to EC50 for human muscarinic M5 receptor
[3] = AUC (0 to 6 hrs) in Sprague-Dawley rat brain at 10 mg/kg, ip; assay type: ADME, organism-based; design: time < 6 hr, dose 10 mg/kg, route intraperitoneal
Outline: (§1)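 Male Sprague-Dawley rats (225-250 g) dosed ip at 10 mg/kg as a 5 mg/ml micro-suspension in 10% Tween 80 in sterile water. Plasma and brain sampled at 0.5, 1, 3 and 6 h, three animals per time point. Quantified by protein precipitation and LC-MS/MS against an internal standard. Brain values corrected for residual blood. PK parameters derived by noncompartmental analysis.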

[4] = Apparent oral clearance in Sprague-Dawley rat plasma at 10 mg/kg, ip; assay type: ADME, organism-based; design: dose 10 mg/kg; outline: as §1
[5] = Elimination half life in Sprague-Dawley rat brain at 10 mg/kg, ip; assay type: ADME, organism-based; design: dose 10 mg/kg, route intraperitoneal; settings: read-out: beta t1/2 (converted); outline: as §1
[6] = target: T1, Muscarinic acetylcholine receptor M4 (Rattus norvegicus) (UniProt P08485); assay: Activation of rat muscarinic M4 receptor expressed in CHO cells coexpressing chimeric Gqi5 protein assessed as potentiation of acetylcholine-induced intracellular Ca2+ mobilization up to 30 uM; assay type: functional, cell-based
T1 sequence (whole entry): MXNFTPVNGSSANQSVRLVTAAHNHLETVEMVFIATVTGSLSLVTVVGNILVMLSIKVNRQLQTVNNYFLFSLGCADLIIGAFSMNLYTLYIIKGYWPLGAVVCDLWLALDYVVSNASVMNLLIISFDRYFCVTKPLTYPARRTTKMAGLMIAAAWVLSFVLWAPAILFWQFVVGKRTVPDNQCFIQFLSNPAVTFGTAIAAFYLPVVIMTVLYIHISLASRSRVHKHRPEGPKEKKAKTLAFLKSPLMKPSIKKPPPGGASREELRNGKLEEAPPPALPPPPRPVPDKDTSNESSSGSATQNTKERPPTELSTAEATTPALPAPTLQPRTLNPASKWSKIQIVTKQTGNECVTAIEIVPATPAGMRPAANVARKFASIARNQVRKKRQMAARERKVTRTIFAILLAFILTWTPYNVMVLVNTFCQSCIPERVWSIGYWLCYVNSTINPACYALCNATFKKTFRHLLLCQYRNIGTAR

[7] = target: T2, Muscarinic acetylcholine receptor M5 (Homo sapiens) (UniProt P08912); assay: Displacement of [3H]NMS from human muscarinic M5 receptor expressed in CHO cells coexpressing Gq protein up to 30 uM by scintillation counting; assay type: cell-based
T2 sequence (whole entry): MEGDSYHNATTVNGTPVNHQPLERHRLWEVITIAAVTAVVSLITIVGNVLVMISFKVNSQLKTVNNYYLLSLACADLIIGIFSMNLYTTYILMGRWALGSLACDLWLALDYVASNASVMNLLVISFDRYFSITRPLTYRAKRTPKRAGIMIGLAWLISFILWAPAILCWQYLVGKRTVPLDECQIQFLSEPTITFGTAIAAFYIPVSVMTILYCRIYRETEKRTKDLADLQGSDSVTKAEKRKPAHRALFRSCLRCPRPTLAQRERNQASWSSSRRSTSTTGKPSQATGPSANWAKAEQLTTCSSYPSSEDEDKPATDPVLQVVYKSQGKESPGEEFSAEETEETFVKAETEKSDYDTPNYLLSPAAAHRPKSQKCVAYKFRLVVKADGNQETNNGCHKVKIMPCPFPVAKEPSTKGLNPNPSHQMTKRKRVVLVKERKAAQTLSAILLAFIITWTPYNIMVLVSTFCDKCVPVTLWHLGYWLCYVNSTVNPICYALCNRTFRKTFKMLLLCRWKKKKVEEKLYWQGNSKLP

[8] = Ratio of AUC (0 to 6 hrs) in Sprague-Dawley rat brain to AUC (0 to 6 hrs) in Sprague-Dawley rat plasma at 10 mg/kg, ip; assay type: ADME, organism-based; design: dose 10 mg/kg, route intraperitoneal; outline: as §1
[9] = target: T3, Muscarinic acetylcholine receptor M5 (Homo sapiens, UniProt P08912); assay: Activation of human muscarinic M5 receptor expressed in CHO cells coexpressing Gq protein assessed as potentiation of acetylcholine-induced intracellular Ca2+ mobilization; assay type: functional, cell-based
T3 sequence (P08912 whole entry): T2 sequence (whole entry)

Muscarinic acetylcholine receptor M3, sequence (P20309 whole entry): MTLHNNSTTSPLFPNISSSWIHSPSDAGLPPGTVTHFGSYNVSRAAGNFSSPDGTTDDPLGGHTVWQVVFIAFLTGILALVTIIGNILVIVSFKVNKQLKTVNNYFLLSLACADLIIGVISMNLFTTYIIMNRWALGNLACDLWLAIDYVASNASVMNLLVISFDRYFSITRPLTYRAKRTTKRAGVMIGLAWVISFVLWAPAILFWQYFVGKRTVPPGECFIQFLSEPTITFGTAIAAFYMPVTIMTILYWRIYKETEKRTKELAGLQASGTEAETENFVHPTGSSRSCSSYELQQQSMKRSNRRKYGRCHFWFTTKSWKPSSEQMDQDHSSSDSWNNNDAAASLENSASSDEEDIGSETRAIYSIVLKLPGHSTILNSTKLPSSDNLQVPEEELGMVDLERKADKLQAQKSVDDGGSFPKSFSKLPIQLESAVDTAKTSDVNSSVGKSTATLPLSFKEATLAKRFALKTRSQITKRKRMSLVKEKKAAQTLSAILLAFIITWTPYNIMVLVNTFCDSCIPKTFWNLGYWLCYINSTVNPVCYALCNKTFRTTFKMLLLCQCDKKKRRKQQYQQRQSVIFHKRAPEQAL

Compound: COc1ccc(CN2C(=O)C(=O)c3cc(OC(F)(F)F)ccc32)cc1
- EC50 [1]: > 30000 nM
- Ratio EC50 [2]: > 30
- AUC(0-t) at 6 h [3]: 159 ng·h/mL
- CL/F [4]: 145 mL/min
- half-life [5]: 3.69 h
- Activity [6]: inactive
- Activity [7]: inactive
- Ratio AUC [8]: 0.25
- EC50 [9]: 1160 nM
